Legend:
[1] = target: Serine/threonine-protein kinase PAK 4 (Homo sapiens, UniProt O96013); experiment: Inhibition of human PAK4 kinase domain using coumarin and fluorescein-labeled ser/thr20 peptide as substrate preincubated for 15 mins followed by ATP addition measured after 60 mins by Z'-Lyte assay
[2] = target: Serine/threonine-protein kinase PAK 1 (Homo sapiens, UniProt Q13153); experiment: Inhibition of human PAK1 kinase domain using coumarin and fluorescein-labeled ser/thr19 peptide as substrate preincubated for 15 mins followed by ATP addition measured after 60 mins by Z'-Lyte assay
Outline: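 FRET-based Z′-Lyte kinase assay run per the kit instructions. Ki values are the average of at least two duplicate experiments; SEM < ±20%.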

[3] = organism: Homo sapiens; experiment: Selectivity index, ratio of Ki for human PAK1 to Ki for human PAK4
Outline: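 Ratio of PAK1 Ki to PAK4 Ki, both taken from the FRET-based Z′-Lyte assay.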

Serine/threonine-protein kinase PAK 1, sequence (Q13153 whole entry, the tested form may be a part): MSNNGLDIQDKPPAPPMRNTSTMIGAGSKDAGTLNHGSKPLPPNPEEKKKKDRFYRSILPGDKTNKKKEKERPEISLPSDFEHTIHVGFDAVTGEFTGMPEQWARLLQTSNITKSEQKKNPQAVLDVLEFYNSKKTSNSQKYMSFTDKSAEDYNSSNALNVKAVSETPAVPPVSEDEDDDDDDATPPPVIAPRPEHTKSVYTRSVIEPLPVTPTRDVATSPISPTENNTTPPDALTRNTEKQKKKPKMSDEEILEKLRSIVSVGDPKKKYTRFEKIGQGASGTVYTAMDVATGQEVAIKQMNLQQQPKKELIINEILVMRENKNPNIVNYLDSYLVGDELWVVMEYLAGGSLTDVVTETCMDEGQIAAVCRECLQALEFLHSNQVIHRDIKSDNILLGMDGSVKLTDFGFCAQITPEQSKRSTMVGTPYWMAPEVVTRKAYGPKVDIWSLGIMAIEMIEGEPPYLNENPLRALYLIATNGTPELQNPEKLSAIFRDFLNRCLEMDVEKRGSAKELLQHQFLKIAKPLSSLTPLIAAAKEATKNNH
Serine/threonine-protein kinase PAK 4, sequence (O96013 whole entry, the tested form may be a part): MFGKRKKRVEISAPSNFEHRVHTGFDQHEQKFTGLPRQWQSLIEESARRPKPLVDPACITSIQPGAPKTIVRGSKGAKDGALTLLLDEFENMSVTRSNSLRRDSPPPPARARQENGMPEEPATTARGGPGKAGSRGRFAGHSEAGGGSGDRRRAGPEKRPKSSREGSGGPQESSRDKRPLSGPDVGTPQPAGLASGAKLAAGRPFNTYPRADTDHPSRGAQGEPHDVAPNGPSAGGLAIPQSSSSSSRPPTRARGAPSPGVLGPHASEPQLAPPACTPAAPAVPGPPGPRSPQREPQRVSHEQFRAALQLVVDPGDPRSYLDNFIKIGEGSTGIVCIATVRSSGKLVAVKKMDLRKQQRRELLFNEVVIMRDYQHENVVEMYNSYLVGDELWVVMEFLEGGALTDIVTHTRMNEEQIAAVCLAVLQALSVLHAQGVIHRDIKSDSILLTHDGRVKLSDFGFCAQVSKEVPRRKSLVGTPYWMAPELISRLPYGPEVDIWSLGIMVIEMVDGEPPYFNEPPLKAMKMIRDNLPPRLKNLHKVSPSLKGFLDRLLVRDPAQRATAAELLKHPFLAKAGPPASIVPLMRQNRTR

Ki [1] [nM]	Ki [2] [nM]	Ratio Ki [3]	Structure (SMILES)
16	503	31	C[C@@H]1CN(C(=O)c2nc(Nc3cc(C4CC4)[nH]n3)c3cc(F)ccc3n2)CCN1
119			Cc1cc(Nc2nc(C(=O)N3CC(C)NC(C)C3)nc3ccc(Cl)cc23)n[nH]1 (mixture of isomers)
2410			Cc1cc(Nc2nc(C(=O)N3CCNC(=O)C3)nc3ccc(Cl)cc23)n[nH]1
36	> 4520	> 126	COc1ccc2nc(C(=O)N3CCN[C@H](C)C3)nc(Nc3cc(C4CC4)[nH]n3)c2c1
218	> 4520	> 21	Cc1cc(Nc2nc(C(=O)N3CCNC[C@@H]3C)nc3ccc(Cl)cc23)n[nH]1
17	2080	122	C[C@@H]1CNCCN1C(=O)c1nc(Nc2cc(C3CC3)[nH]n2)c2cc(Cl)ccc2n1
306	> 4520	> 15	Cc1cc(Nc2nc(C(=O)N3CCN[C@@H](C)C3)nc3ccc(Cl)cc23)n[nH]1
11	2080	190	C[C@@H]1CN(C(=O)c2nc(Nc3cc(C4CC4)[nH]n3)c3cc(Br)ccc3n2)CCN1
674			Cc1cc(Nc2nc(C(=O)N3CCC(C)(N)CC3)nc3ccc(Cl)cc23)n[nH]1
768			Cc1cc(Nc2nc(C(=O)N3CCN(C)CC3)nc3ccc(Cl)cc23)n[nH]1
77			CC(C)c1cc(Nc2nc(N3CCC(N)CC3)nc3ccc(Cl)cc23)n[nH]1
1630			Cc1cc(Nc2nc(C(=O)N(C)C3CCCNC3)nc3ccc(Cl)cc23)n[nH]1 (racemic)

Continued, compound first:

Structure (SMILES)	Ki [1] [nM]	Ki [2] [nM]	Ratio Ki [3]
Cc1cc(Nc2nc(C(=O)N3CCC(N)CC3)nc3ccc(Cl)cc23)n[nH]1	354		
Cc1cc(Nc2nc(C(=O)N3CCN[C@H](C)C3)nc3ccc(Cl)cc23)n[nH]1	51	> 10000	> 196
C[C@H]1CNCCN1C(=O)c1nc(Nc2cc(C3CC3)[nH]n2)c2cc(Cl)ccc2n1	26	383	15
NC1CCN(c2nc(Nc3cn(C4CC4)cn3)c3cc(Cl)ccc3n2)CC1	652		
CNC1CCN(C(=O)c2nc(Nc3cc(C)[nH]n3)c3cc(Cl)ccc3n2)CC1	672		
C[C@H]1CN(C(=O)c2nc(Nc3cc(C4CC4)[nH]n3)c3cc(Cl)ccc3n2)CCN1	28	690	25
Cc1cc(Nc2nc(C(=O)N3CCC(C)(O)CC3)nc3ccc(Cl)cc23)n[nH]1	3890		
Cc1cc(Nc2nc(C(=O)NC3CCNCC3)nc3ccc(Cl)cc23)n[nH]1	325		
Cc1cc(Nc2nc(C(=O)N3CCNC[C@H]3C)nc3ccc(Cl)cc23)n[nH]1	151	> 4520	> 30
Cc1cc(Nc2nc(C(=O)N3CCC(O)CC3)nc3ccc(Cl)cc23)n[nH]1	3820		
C[C@@H]1CN(C(=O)c2nc(Nc3cc(C4CC4)[nH]n3)c3ccc(Cl)cc3n2)CCN1	7	401	57
NC1CCN(c2nc(Nc3cc(-c4ccccc4)[nH]n3)c3cc(Cl)ccc3n2)CC1	256		
NC1CCN(c2nc(Nc3cn(-c4ccccc4)cn3)c3cc(Cl)ccc3n2)CC1	1440		
CC(C)n1cnc(Nc2nc(N3CCC(N)CC3)nc3ccc(Cl)cc23)c1	884		
CC[C@@H]1CN(C(=O)c2nc(Nc3cc(C4CC4)[nH]n3)c3cc(Cl)ccc3n2)CCN1	6	368	61
CC1CN(C(=O)c2nc(Nc3cc(C4CC4)[nH]n3)c3cc(Cl)ccc3n2)CC(C)N1 (mixture of isomers)	114	> 4520	> 40
Cc1cc(Nc2nc(C(=O)N(C)C3CCNCC3)nc3ccc(Cl)cc23)n[nH]1	576		
Cc1cc(Nc2nc(C(=O)NC3CNC3)nc3ccc(Cl)cc23)n[nH]1	782		
C[C@@H]1CN(C(=O)c2nc(Nc3cc(C4CC4)[nH]n3)c3ccccc3n2)CCN1	17	1070	63
